Experimental data as given in ChEMBL document CHEMBL1681705, “Optimisation of ITK inhibitors through successive iterative design cycles” (Bioorg Med Chem Lett, 2011).

Tests used:
[1] = biological target: Tyrosine-protein kinase Fer (Homo sapiens) (UniProt P16591); assay: Inhibition of Fer at 1 uM; values are per cent of control
[2] = biological target: MAP kinase-activated protein kinase 2 (Homo sapiens) (UniProt P49137); assay: Inhibition of MAPKAP-K2 at 0.1 uM; values are per cent of control
[3] = biological target: Serine/threonine-protein kinase SIK1 (Homo sapiens) (UniProt P57059); assay: Inhibition of SIK at 1 uM
Serine/threonine-protein kinase SIK1 (Homo sapiens), sequence (P57059 whole entry): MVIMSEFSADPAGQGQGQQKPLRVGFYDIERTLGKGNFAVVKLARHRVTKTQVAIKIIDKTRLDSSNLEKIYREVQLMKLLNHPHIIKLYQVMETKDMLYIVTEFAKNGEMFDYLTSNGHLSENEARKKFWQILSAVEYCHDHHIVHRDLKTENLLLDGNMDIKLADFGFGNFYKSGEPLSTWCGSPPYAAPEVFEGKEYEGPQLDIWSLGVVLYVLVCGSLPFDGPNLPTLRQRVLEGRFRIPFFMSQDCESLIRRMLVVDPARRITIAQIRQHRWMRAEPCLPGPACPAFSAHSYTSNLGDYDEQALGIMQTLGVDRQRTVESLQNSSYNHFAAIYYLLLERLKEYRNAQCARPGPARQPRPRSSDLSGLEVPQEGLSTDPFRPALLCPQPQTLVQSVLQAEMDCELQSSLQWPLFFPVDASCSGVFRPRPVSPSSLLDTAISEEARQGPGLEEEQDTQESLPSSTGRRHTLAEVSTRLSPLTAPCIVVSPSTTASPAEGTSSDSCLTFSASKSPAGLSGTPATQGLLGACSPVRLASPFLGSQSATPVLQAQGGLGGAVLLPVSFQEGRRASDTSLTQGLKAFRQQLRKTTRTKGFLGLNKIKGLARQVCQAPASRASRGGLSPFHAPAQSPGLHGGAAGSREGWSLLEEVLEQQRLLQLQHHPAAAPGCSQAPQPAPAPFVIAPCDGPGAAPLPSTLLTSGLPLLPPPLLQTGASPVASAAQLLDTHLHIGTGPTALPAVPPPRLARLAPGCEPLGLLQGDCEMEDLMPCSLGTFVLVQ

[4] = biological target: T1, Protein kinase C iota type (Homo sapiens) (UniProt P41743); assay: Inhibition of PKCiota at 0.1 uM; values are per cent of control
T1 sequence (whole entry): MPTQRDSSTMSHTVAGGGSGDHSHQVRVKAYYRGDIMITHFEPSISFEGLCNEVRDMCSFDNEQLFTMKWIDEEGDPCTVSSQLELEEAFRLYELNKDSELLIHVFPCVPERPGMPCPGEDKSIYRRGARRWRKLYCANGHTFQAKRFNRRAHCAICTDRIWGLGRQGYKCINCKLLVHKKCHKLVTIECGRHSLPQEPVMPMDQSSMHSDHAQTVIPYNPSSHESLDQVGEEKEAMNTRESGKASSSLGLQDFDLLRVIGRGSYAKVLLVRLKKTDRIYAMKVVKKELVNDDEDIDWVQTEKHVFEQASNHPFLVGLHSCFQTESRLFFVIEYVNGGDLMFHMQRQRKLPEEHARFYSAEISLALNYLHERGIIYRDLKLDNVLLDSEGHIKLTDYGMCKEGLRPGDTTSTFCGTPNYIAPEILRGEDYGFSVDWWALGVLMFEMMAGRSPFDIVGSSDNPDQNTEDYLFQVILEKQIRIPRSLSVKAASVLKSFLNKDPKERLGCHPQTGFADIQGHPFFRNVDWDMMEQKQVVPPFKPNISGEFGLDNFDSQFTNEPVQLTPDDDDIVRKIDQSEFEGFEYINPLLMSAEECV

[5] = biological target: T2, Ephrin type-A receptor 8 (Homo sapiens) (UniProt P29322); assay: Inhibition of EphA8 at 1 uM; values are per cent of control
T2 sequence (whole entry): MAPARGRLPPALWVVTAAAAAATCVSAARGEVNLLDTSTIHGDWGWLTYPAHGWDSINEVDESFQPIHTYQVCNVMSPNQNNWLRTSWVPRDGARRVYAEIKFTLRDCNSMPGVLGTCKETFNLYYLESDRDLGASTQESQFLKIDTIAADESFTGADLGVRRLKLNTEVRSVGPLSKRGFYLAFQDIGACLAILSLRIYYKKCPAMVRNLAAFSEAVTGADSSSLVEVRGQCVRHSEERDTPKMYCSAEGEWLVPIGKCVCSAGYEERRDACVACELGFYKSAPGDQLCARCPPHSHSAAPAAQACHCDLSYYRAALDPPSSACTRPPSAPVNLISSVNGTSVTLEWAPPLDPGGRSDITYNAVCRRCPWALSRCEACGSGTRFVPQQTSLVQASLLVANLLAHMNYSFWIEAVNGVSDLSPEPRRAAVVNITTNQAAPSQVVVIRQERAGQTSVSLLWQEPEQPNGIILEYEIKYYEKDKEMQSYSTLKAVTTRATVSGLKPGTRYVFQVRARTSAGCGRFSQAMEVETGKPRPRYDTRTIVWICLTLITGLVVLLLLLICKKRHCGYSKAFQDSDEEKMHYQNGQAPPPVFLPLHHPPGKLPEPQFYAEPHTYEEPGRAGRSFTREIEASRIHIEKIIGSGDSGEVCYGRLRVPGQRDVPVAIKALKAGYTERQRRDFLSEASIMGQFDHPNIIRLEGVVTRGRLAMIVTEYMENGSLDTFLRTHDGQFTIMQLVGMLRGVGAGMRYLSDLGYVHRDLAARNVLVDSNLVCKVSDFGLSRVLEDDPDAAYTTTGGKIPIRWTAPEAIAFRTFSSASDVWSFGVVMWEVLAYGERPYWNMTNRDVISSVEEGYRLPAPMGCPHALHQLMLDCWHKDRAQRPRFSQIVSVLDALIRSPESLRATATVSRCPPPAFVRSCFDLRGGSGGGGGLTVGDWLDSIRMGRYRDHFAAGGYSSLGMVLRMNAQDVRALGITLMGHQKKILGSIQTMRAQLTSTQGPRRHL

[6] = biological target: Interleukin-1 receptor-associated kinase 1 (Homo sapiens) (UniProt P51617); assay: Inhibition of IRAK1 at 1 uM
Interleukin-1 receptor-associated kinase 1 (Homo sapiens), sequence (P51617 whole entry, looked up): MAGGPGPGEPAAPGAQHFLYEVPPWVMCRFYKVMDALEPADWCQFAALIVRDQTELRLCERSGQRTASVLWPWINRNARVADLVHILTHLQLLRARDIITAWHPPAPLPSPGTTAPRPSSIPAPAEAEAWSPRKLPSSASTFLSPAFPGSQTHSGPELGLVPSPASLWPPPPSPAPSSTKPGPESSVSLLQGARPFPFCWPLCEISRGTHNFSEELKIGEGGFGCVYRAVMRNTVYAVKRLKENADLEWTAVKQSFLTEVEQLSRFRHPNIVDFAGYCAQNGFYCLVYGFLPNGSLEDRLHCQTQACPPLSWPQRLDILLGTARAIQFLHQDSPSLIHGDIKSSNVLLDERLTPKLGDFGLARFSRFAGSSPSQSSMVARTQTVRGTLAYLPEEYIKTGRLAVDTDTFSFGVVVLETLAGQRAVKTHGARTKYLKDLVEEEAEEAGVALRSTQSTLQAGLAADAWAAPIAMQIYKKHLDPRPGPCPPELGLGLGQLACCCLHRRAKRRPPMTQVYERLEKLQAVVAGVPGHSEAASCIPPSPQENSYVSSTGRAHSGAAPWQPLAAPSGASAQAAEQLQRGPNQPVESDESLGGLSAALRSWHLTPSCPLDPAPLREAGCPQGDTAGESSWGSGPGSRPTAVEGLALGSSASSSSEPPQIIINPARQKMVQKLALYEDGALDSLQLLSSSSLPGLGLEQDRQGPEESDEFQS
Summary of the method: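 Single-point profiling in a panel of 108 kinases. Each selected inhibitor was tested at two concentrations, 0.1 and 1.0 micromolar. Values are reported as inhibition at each concentration.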

[7] = biological target: ALK tyrosine kinase receptor (Homo sapiens) (UniProt Q9UM73); assay: Inhibition of ALK at 1 uM; values are per cent of control
ALK tyrosine kinase receptor (Homo sapiens), sequence (Q9UM73 19-1620 limits assumed): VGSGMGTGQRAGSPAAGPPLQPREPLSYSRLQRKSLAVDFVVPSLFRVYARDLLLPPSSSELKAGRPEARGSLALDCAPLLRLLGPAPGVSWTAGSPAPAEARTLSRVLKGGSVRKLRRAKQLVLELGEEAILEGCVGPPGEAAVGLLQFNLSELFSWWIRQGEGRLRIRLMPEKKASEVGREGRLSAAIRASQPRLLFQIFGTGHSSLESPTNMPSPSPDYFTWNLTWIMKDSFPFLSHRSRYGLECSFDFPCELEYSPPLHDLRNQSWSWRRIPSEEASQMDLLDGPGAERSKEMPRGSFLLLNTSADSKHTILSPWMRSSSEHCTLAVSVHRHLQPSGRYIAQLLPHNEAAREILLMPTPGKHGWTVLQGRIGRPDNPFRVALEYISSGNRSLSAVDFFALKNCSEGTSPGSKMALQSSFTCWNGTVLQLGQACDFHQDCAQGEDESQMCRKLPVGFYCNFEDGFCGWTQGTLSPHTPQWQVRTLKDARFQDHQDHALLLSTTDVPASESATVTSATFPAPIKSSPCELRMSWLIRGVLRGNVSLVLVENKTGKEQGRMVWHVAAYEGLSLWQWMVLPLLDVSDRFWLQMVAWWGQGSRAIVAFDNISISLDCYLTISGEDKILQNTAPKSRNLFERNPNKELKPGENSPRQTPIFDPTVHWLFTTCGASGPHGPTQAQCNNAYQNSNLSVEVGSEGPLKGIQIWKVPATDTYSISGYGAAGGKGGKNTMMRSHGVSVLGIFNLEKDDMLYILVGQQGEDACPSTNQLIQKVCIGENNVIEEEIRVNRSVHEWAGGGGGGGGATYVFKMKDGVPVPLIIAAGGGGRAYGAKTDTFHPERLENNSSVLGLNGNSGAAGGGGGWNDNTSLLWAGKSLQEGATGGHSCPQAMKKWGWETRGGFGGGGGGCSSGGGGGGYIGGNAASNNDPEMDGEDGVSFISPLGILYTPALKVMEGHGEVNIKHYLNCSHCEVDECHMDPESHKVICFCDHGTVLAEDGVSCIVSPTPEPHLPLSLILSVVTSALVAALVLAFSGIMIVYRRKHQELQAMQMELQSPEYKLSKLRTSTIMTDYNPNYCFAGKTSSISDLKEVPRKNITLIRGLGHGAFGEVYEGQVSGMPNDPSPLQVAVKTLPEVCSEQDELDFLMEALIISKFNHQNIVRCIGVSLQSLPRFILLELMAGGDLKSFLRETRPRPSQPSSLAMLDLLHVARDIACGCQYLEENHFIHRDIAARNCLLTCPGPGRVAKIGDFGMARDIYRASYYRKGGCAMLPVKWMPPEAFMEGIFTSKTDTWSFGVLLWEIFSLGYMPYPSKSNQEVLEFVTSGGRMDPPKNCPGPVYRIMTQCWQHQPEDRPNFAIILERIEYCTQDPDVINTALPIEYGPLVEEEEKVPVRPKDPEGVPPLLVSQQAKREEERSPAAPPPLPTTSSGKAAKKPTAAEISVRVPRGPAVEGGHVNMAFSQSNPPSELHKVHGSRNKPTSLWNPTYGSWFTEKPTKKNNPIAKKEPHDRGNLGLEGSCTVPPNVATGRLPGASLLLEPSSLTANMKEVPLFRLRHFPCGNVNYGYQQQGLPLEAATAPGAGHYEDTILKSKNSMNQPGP

[8] = biological target: Tyrosine-protein kinase Lck (Homo sapiens) (UniProt P06239); assay: Inhibition of Lck at 0.1 uM; values are per cent of control
Tyrosine-protein kinase Lck (Homo sapiens), sequence (P06239 2-509 limits assumed): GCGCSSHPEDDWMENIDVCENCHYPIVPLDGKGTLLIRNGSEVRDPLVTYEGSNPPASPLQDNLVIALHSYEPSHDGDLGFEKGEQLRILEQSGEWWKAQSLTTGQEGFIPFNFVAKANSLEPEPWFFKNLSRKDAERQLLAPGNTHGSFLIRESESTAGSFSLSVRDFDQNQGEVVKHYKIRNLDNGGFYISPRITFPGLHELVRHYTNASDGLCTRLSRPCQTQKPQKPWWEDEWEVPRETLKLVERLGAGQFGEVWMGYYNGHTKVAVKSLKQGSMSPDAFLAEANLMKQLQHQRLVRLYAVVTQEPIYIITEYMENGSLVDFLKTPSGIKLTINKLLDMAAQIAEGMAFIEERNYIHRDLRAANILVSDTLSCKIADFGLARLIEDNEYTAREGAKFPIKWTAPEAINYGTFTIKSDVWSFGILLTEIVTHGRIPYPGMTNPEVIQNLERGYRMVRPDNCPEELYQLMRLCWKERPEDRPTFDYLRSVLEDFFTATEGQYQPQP

Tyrosine-protein kinase Fer (Homo sapiens), sequence (P16591 whole entry, looked up): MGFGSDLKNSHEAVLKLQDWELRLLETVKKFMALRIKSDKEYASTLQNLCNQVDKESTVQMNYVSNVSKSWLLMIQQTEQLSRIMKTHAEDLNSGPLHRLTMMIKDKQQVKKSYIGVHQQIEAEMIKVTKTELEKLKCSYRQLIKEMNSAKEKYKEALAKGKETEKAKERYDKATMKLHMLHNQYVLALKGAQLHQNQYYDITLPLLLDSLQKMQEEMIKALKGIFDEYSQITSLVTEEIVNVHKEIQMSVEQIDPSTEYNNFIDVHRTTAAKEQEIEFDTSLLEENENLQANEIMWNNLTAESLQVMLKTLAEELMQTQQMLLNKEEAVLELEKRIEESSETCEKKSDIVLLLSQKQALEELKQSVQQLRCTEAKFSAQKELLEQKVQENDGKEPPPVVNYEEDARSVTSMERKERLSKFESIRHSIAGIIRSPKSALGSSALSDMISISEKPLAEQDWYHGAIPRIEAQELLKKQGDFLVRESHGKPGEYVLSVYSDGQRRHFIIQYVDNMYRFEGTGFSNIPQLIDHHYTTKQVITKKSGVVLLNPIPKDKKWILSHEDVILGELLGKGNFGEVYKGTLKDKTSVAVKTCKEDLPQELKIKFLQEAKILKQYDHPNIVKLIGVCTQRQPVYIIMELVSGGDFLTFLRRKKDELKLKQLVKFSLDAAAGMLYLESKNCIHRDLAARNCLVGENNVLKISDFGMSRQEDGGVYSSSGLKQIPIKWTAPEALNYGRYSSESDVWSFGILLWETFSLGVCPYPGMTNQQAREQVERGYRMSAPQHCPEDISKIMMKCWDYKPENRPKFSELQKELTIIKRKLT
MAP kinase-activated protein kinase 2 (Homo sapiens), sequence (P49137 whole entry, looked up): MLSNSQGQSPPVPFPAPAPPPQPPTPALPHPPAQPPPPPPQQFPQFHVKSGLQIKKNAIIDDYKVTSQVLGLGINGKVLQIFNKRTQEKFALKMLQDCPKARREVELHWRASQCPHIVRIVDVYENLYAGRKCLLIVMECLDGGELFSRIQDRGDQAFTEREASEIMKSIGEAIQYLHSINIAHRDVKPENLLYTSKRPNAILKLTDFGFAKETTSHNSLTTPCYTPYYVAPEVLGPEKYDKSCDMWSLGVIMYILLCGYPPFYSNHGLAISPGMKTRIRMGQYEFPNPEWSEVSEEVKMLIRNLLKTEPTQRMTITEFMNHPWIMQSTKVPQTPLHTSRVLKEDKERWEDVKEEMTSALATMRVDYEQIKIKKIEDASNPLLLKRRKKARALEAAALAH

| Compound | residual activity [1] [%] | residual activity [2] [%] | inhibition [3] [%] | residual activity [4] [%] | residual activity [5] [%] | inhibition [6] [%] | residual activity [7] [%] | residual activity [8] [%] |
| --- | --- | --- | --- | --- | --- | --- | --- | --- |
| Cc1ccc2cc(-c3n[nH]c4ccc(NC5CCNC5)cc34)[nH]c2c1 (stereo unspecified) | 2 | 98 | 9 | 89 | 57 | 7 | 5 | 27 |
| Cc1ccc2cc(-c3n[nH]c4ccc(NC5CCN(Cc6ccccc6)CC5)cc34)[nH]c2c1 | 3 | 104 | 14 | 109 | 58 | 9 | 4 | 61 |
